The target in experiment [1] is T1, Fatty-acid amide hydrolase 1 (Rattus norvegicus) (UniProt P97612).
T1 sequence (whole entry): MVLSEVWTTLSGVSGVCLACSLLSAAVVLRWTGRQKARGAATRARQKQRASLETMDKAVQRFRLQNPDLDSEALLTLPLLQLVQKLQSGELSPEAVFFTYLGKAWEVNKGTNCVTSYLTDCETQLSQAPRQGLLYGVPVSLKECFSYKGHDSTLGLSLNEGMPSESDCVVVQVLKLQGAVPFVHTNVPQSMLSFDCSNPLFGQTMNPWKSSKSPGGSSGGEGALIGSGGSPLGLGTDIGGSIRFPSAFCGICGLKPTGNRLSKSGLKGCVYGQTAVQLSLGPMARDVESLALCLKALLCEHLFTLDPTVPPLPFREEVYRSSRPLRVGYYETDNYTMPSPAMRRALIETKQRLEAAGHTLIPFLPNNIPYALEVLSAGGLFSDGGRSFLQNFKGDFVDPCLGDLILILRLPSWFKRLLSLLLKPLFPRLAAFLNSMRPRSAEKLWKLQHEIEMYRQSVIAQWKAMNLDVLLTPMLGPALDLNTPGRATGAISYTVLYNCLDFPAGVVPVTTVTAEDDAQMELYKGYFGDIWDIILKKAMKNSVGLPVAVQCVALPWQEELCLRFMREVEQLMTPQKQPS
The experiment in a line: Maximum Inhibition of fatty acid amide hydrolase (FAAH) was determined using rat brain homogenates at 100 uM. Put shortly:
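Rat brain (minus cerebellum) homogenate in 10 mM Tris-HCl, 1 mM EDTA, pH 7.6, incubated 10 min at 37 °C with test agent or ethanol carrier. Substrate: 2 µM final anandamide with trace [3H]anandamide (ethanolamine label), 1% fatty acid free BSA. Stopped on ice plus chloroform/methanol. Aqueous-phase [3H]ethanolamine counted by scintillation. Inhibition read at 100 µM where IC50 fit failed.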

The target in experiment [2] is Transient receptor potential cation channel subfamily V member 1 (Rattus norvegicus, UniProt O35433). The experiment is described as follows: Binding affinity against vanilloid receptor 1 (VR1) using [3H]RTX in rat spinal cord membranes. Format: cell membranes, Membrane. In a few lines: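 Rat spinal cord membranes (about 1 mg/mL protein) in HEPES/sucrose buffer pH 7.4 with 0.25 mg/mL BSA. Incubated 60 min at 37 °C with 25 pM [3H]RTX plus competitor; nonspecific binding defined with 1 µM RTX. Stopped on ice, α1-acid glycoprotein added, membranes pelleted and counted. Ki by Cheng-Prusoff. Two to four experiments in triplicate.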
Sequence of Transient receptor potential cation channel subfamily V member 1 (O35433 whole entry): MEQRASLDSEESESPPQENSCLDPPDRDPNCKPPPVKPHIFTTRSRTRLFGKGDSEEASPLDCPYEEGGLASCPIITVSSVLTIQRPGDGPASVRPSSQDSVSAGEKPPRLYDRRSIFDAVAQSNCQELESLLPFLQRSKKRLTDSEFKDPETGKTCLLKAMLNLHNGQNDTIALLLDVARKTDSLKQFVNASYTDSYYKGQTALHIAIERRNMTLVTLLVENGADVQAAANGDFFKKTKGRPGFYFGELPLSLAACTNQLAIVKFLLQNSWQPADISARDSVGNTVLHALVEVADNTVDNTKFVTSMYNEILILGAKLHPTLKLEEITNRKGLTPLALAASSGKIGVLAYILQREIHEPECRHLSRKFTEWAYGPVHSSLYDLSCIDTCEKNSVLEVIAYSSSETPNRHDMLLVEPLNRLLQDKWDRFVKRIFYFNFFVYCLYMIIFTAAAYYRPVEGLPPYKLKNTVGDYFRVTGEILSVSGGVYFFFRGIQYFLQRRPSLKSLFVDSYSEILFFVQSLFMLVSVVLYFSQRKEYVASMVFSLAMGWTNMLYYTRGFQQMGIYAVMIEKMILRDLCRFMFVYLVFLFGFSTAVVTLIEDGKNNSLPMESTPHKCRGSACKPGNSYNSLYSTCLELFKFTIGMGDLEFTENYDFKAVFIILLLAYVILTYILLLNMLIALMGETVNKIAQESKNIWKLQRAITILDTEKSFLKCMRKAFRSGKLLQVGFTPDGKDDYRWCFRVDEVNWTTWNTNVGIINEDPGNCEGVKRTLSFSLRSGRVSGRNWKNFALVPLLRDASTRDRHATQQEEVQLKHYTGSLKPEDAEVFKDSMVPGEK

The target of the next experiment is Cannabinoid receptor 1 (Rattus norvegicus, UniProt P20272). The experiment in a line: Binding affinity against G protein coupled Cannabinoid receptor 1 using [3H]WIN-55212-2 in rat cerebellum membranes. In kind it is cell membranes, Membrane. Put shortly: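 Rat cerebellum membranes washed in 50 mM Tris-HCl pH 7.4, resuspended at about 2 mg/mL protein. Incubated 90 min at 30 °C with 0.5 nM [3H]WIN55212-2 plus competitor in Tris/EDTA/MgCl2/5 mg/mL BSA buffer. Nonspecific binding defined with 10 µM SR141716A. Bound ligand separated by GF/C filtration and counted by scintillation. IC50 from curve fit, Ki by Cheng-Prusoff. Two to four experiments in triplicate.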
Sequence of Cannabinoid receptor 1 (P20272 whole entry): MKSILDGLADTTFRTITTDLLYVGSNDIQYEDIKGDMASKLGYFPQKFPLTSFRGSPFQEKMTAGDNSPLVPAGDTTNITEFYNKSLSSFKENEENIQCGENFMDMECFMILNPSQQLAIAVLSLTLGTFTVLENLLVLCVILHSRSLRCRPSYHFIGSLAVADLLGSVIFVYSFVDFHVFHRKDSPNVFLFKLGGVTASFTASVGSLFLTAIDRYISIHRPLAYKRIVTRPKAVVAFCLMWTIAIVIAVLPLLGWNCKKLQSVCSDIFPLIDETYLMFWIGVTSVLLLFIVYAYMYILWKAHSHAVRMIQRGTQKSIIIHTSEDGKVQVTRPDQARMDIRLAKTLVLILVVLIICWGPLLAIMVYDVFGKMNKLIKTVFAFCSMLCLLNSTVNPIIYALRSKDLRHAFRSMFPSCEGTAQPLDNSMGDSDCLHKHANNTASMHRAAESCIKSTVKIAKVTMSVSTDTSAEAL

In experiment [3] the target is T2, Fatty-acid amide hydrolase 1 (Rattus norvegicus, UniProt P97612).
T2 sequence (P97612 whole entry): T1 sequence (whole entry)
The experiment is described as follows: Inhibition of fatty acid amide hydrolase (FAAH) was determined using rat brain homogenates as the enzyme source and [3H]anandamide as substrate. In kind it is tissue-based. Put shortly: (§1)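 Rat brain homogenate without cerebellum, in 10 mM Tris-HCl/1 mM EDTA pH 7.6, incubated 10 min at 37 °C with compound (ethanol carrier). Substrate: anandamide 2 µM final with trace [3H]anandamide labelled in the ethanolamine, plus BSA. Stopped on ice with chloroform/methanol; [3H]ethanolamine in the aqueous phase counted. Eight concentrations from 0.5 to 100 µM, at least three experiments.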

The species entered for experiment [4] is Homo sapiens. The experiment in a line: Maximum Inhibition of anandamide transport(ANT) was determined against human lymphoma U937 cell at a dose of 50 uM. Format: functional, U-937. Put shortly: (§2)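 U937 cells (10^6/mL, RPMI 1640) preincubated 10 min at 37 °C with inhibitor, highest concentration tested 50 µM. Then [3H]anandamide 0.45 nM plus cold anandamide (100 nM final) added for 7 min. Stopped by GF/C filtration and washed with Krebs-HEPES; radioactivity counted. Nonspecific uptake measured at 4 °C. IC50 by curve fit; maximum inhibition is the % inhibition at 50 µM.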

Another experiment addresses Cannabinoid receptor 2 (Homo sapiens, UniProt P34972). The experiment in a line: Binding affinity against G protein coupled human Cannabinoid receptor 2 using [3H]CP-55940 in HEK293 EBNA transfected cells. In kind it is cell-based. In a few lines:
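Incubated 90 min at 30 °C with 0.3 nM [3H]CP55940 plus competitor. Filtered and counted by scintillation. IC50 from curve fit, Ki by Cheng-Prusoff. Two to four experiments in triplicate.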

The target of experiment [5] is T2, Fatty-acid amide hydrolase 1. The experiment in a line: Maximum Inhibition of fatty acid amide hydrolase (FAAH) was determined using rat brain homogenates at concentrations ranging from 0.5 to 100 uM. Put shortly: as §1
For experiment [6], the species on record is Homo sapiens. The experiment is described as follows: Inhibition of [3H]anandamide transport(ANT) in human lymphoma U937 cell. Format: functional. As to conditions: U-937. Put shortly: as §2

Where only a bound is given, the exact number is not on record here.

Sequence of Cannabinoid receptor 2 (P34972 whole entry): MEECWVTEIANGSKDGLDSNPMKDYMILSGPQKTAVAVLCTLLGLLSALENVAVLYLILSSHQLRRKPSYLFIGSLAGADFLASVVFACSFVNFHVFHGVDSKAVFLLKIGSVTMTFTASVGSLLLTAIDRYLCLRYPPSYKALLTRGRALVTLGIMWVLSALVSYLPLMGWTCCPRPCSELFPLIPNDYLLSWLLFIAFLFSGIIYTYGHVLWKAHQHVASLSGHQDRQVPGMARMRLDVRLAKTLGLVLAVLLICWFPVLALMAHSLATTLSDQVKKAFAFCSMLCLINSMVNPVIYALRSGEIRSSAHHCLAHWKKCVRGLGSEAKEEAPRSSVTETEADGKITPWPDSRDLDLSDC

`CCCCC/C=C\C/C=C\C/C=C\C/C=C\CCCC(=O)O[C@H](C)c1ccco1`: the Max inhibition in experiment [1] was determined as 19%; in the experiment listed under Homo sapiens [4], 37%. Moreover, the inhibitory constant (Ki) is over 5 µM in experiment [2], over 1 µM on Cannabinoid receptor 1 and over 5 µM at Cannabinoid receptor 2. Besides, the IC50 in experiment [3] was over 120 µM.

Regarding `CCCCC/C=C\C/C=C\C/C=C\C/C=C\CCCC(=O)N(C)Cc1ccoc1`, the results for the half-inhibitory concentration (IC50) (in experiment [5]; in experiment [3]; in the experiment filed under Homo sapiens [6]) were 24 µM, over 120 µM and 111 µM, respectively. Further, the Ki on Cannabinoid receptor 1 and at Cannabinoid receptor 2 was over 1 µM in each case. For the same compound, in the experiment listed under Homo sapiens [4], the Max inhibition is recorded as over 85%.

As to `CCCCC/C=C\C/C=C\C/C=C\C/C=C\CCCC(=O)O[C@@H](C)c1ccco1`, the values for the Max inhibition (in experiment [1]; in the experiment listed under Homo sapiens [4]) were 24% and 55%, respectively. Moreover, the Ki was over 5 µM in experiment [2], over 1 µM at Cannabinoid receptor 1 and over 5 µM on Cannabinoid receptor 2. This compound also registered a 50% inhibitory concentration (IC50) in experiment [3] of over 120 µM.

`CCCCC/C=C\C/C=C\C/C=C\C/C=C\CCCC(=O)NCCc1ccco1`: the Max inhibition in experiment [1] was 38%; in the experiment listed under Homo sapiens [4] it was over 85%. For the same compound, the Ki in experiment [2] is over 5 µM; at Cannabinoid receptor 1, over 5 µM; on Cannabinoid receptor 2, over 1 µM. Further, the IC50 in experiment [3] was over 120 µM; in the experiment listed under Homo sapiens [6], 12.8 µM.

These data come from ChEMBL document CHEMBL1136766, “Design, synthesis, and biological evaluation of new inhibitors of the endocannabinoid uptake: comparison with effects on fatty acid amidohydrolase” (J Med Chem, 2003).
